Measured values taken from ChEMBL document CHEMBL4513216, “Probing the Open Global Health Chemical Diversity Library for Multistage-Active Starting Points for Next-Generation Antimalarials” (ACS Infect Dis, 2020).

assay: Toxicity liver stage against HepG2, at 10uM; assay type: cell-based; parameters: test concentration 10 uM, cell line HepG2-A16-CD81EGFP; settings: human, HepG2-A16-CD81EGFP cells; read-out: INHIBITION
Procedure, shortened: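 Uninfected HepG2-A16-CD81EGFP cells, 3 × 10^3 per well, 1536-well, plated on prespotted compound at 10 μM final, parasite-free screening media added to match infected plates; puromycin 10 μM positive, DMSO 0.5% negative; run in parallel with 48 h PbLuc assay at 37 °C, 5% CO2; viability by CellTiter-Glo luminescence, normalized to controls.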

| Compound | cytotoxicity at 10 µM [%] |
| --- | --- |
| Cc1cc(CN2CCc3cncnc3C2)no1 | 5.84 |
| N#Cc1c(Cl)nsc1NCc1ccc(N2CCCC(C(N)=O)C2)cc1 (stereo not given) | -9.65 |
| Cc1nc(-c2cccc(Cl)c2)n(CC(=O)NCC2CCCO2)c(=O)c1C (stereo not given) | -7.04 |
| CCN(Cc1nccn1C)C(=O)c1ccc(NCC(C)C)nc1 | -2.2 |
| COc1ccc(N(C(=O)c2ccc(C)nc2)C(C)C)cc1F | -3.17 |
| Cc1ccc2c(c1)SCC(=O)N2CC(=O)N1CCCC1c1cc(C)on1 (stereo not given) | 1.28 |
| O=C(NCc1cc[nH]n1)NCC(c1ccccc1Cl)N1CCCC1 (stereo not given) | 14.7 |
| Cc1ccc(C(=O)NCc2cc(F)ccc2N2CCCN(C)CC2)o1 | -9.7 |
| Cc1csc(CN2CC[C@H]3C[C@H](c4nc(C)no4)O[C@@H]3C2)n1 | -3.35 |
| Cc1ccc(CN2CCC3(CC(C(=O)NC4CCC4)=NO3)C2)o1 (stereo not given) | -97.5 |
| O=C(NCC1(O)CCC1)c1cccc(-n2cccn2)c1 | -2.44 |
| O=C(O)c1ccnc(-c2ccnc(COc3ccccc3Cl)n2)c1 | -9.86 |
| CC(C)c1cc(N2CCC3(CCN(C)C3)C2)ncn1 (stereo not given) | -11.8 |
| CC(C)(O)CN1CCN(C(=O)c2cc3ccccc3c(=O)[nH]2)CC1 | 1.52 |
| O=c1[nH]c(-c2ccccn2)nc2c1CCN(S(=O)(=O)N1CCCC1)C2 | 8.85 |
| Cc1ccn(Cc2nc(C(C)OCC(C)C)no2)c(=O)c1 (stereo not given) | 5.56 |
| CCc1ccccc1OCCNCCc1c[nH]cn1 | 4.69 |
| CCC1COCCN1C(=O)CNC(=O)c1ccc2c(c1)CCC2 (stereo not given) | 8.08 |
| CNc1cc(N2CCCC2CNCc2cccc(C#N)c2)ncn1 (stereo not given) | -10.7 |
| CSc1ncc(C(=O)NCc2cc3n(n2)CCCN(CC(C)C)C3)cn1 | 5.89 |
| CNC(=O)[C@@H](CC(C)C)N1CCC[C@H]1C(=O)N(C)Cc1ccccc1 | 6.14 |
| O=C(C1CCOCC1)N1C[C@H]2CC(OCc3ccccc3)C[C@H]2C1 (stereo not given in full) | -5.59 |

| Compound | cytotoxicity at 10 µM [%] |
| --- | --- |
| Nc1nc(NCCc2[nH]nc3c2CCCC3)cc(N2CCOCC2)n1 | 0.666 |
| Cc1n[nH]cc1CNc1ccc2c(c1)N(C(=O)OC(C)(C)C)CCC2 | -1.97 |
| Cc1c(C(=O)N2CCC3(CCCNC3=O)C2)sc2nc[nH]c(=O)c12 (stereo not given) | -10.7 |
| NC(=O)c1cn[nH]c1C1CCCN1C(=O)c1cnccn1 (stereo not given) | -6.17 |
| O=S(=O)(c1ccccc1)N1CCC2(CCCN2Cc2cccc(Cl)c2)C1 (stereo not given) | -130 |
| Cc1c(C)c2c(c(C)c1O)CC[C@](C)(C(=O)O)O2 [(R)-TROLOX] | -1.69 |
| O=C(c1cc[nH]n1)N1CCc2cc(Br)sc2C1 | 7.01 |
| CO[C@@H]1CC[C@H]2[C@H]1OCCN2C(=O)COc1ccc(F)cc1 | 4.42 |
| CN1C[C@@H](C(=O)NC(C)(C)C)[C@@]2(COc3ccc(F)cc3C2=O)C1 | 1.5 |
| Cc1ccc2c(c1)C(=O)NCC1(CCN(C(=O)c3cnccn3)CC1)O2 | -15.8 |
| COc1cccc(COCC(=O)NC2CCN(CC(N)=O)CC2)c1 | -8.47 |
| CCOCc1nnc(NCc2cccnc2)o1 | 10.9 |
| COc1cc(CNC(=O)c2c(C)noc2C(C)C)ccn1 | -7.9 |
| CCC(CC)C(=O)NCCC(=O)N1CCN(c2ccccn2)CC1 | 4.65 |
| Fc1ccccc1-c1nccnc1C1CCCNC1 (stereo not given) | -25.7 |
| O=C(C1CCOCC1)N1C[C@@H]2[C@@H](C1)OCC(=O)N2Cc1ccncc1 | -8.8 |
| Cc1ccc(O)c(C(=O)N2C[C@@H](C(=O)O)[C@H](c3ccccc3)C2)c1 | 0.00559 |
| CCc1nc(C)c(CN2CCN(c3ncnc4scc(C)c34)CC2)[nH]1 | 16.4 |
| CC(=O)N1CCC(c2ccnc(Nc3ccc(C)cn3)n2)C1 (stereo not given) | -16.7 |
| N#Cc1cccc(N2CCC3(CCC(=O)N(CC4CCCO4)C3)CC2)n1 (stereo not given) | 4.11 |
| Cc1cc(NC(=O)NCCc2cccs2)n(C)n1 | 14.8 |
| O=C1CCC2(CCCN(CCc3ccccc3)C2)N1Cc1cccnc1 (stereo not given) | 4.05 |

| Compound | cytotoxicity at 10 µM [%] |
| --- | --- |
| O=C(c1cccnc1-n1cncn1)N1CCN(CC(F)(F)F)CC1 | 4.39 |
| NC(=O)c1ccc(N2CCN(CCCc3cn[nH]c3)CC2)cc1 | -153 |
| CCc1nccn1-c1cccc(C2CCCN2S(=O)(=O)N(C)C)n1 (stereo not given) | -9.85 |
| Cc1nsc(N2CCN(CC(=O)NCc3ccc(F)cc3)CC2)n1 | -6.84 |
| CC(=O)N1CCC2(CC1)c1ncc(-c3cccnc3)n1CCN2C | -94 |
| O=C(NCc1cccnc1)C1=NOC2(CCN(C(=O)N3CCCC3)C2)C1 (stereo not given) | -4.8 |
| Cc1cc(C(O)CCNS(=O)(=O)c2ccc(Cl)s2)c(C)o1 (stereo not given) | -3.95 |
| c1cnc(N2CCOCC3(CCCN(CC4CCOCC4)C3)C2)nc1 (stereo not given) | -8.95 |
| COc1c(C(=O)NCC(C)Sc2ccccc2)c(C)nn1C (stereo not given) | 12.1 |
| O=C(C1CCOCC1)N1C[C@H](OCc2cccnc2)[C@H]2COC[C@H]21 | 1.99 |
| CCOc1ccc(C(=O)N2CCCC2c2c(C)nn(C)c2OC)cn1 (stereo not given) | 2.63 |
| COc1ccnc(N2CCC3(CCCN(CC4CC4)C3=O)C2)n1 (stereo not given) | 1.13 |
| CCc1cc(=O)n(CCNC(=O)Nc2ccc(OC(F)(F)F)cc2)cn1 | -0.898 |
| C[C@H]1C[C@@H]2CCN(Cc3ccco3)C[C@H]2O1 | -80.1 |
| CC(C)c1nnc(N2C[C@H]3CC[C@@H](C2)N(CC2CCC2)C3)s1 | -7.38 |
| CCc1nc(C2CCCN(C(=O)c3cn(C)nc3C)C2)no1 (stereo not given) | -14.5 |
| O=C(CN1CCCC1Cn1cccn1)NCCOc1cccc(F)c1 (stereo not given) | -3.54 |
| CC(NC(=O)c1cccs1)C(=O)Nc1cccnc1N1CCCCC1 (stereo not given) | -8.94 |
| Cc1ccccc1OC1CCN(S(=O)(=O)c2c(C)n[nH]c2C)CC1 | 0.0656 |
| Cc1nn(CCO)cc1CN1CCCN(C2CCCC2)CC1 | 0.292 |
| Cc1ccnn1CCC(=O)N1CCC(c2cnccn2)CC1 | -26.1 |
| Cc1c(CNS(=O)(=O)c2cccc(COC(C)C)c2)cnn1C | 6.14 |

| Compound | cytotoxicity at 10 µM [%] |
| --- | --- |
| O=C(NCCn1nc(C2CCNC2)c2cccnc21)C1CC1 (stereo not given) | -25.8 |
| COc1ccccc1OC1CCN(C(=O)CCCN2CCOCC2)CC1 | -177 |
| COc1cc(C)nc(N2CCN(C(=O)CCc3cscn3)CC2)n1 | -10.2 |
| c1ccc(COc2ccccc2CNC2CCc3ncnn3C2)cc1 (stereo not given) | -10.2 |
| CCn1c(CN(C)C)nnc1C1CCN(c2ccnc(C)c2)CC1 | 14.9 |
| O=C(c1nc2c(s1)CCCN2C(=O)C1CC1)N1CCCC1 | 7.02 |
| Cc1nn(C)c(C)c1NC(=O)CCn1ncc2ccc(Cl)cc21 | 7.38 |
| O=S(=O)(CCCN1CCc2c(ncn2C2CC2)C1)c1ccccc1 | -3.33 |
| CC(=O)N1CCOC2(CCCN(Cc3ccc(Cl)c(C(F)(F)F)c3)C2)C1 (stereo not given) | 3.68 |
| Cc1noc(C)c1CN(C)Cc1csc(-c2ccccc2F)n1 | 37.2 |
| COc1ccc(CSc2nnc(N)n2C2CC2)cc1F | 5.11 |
| Cc1csc(CN2CCC[C@]3(C[C@@H](Oc4ccccn4)CO3)C2)n1 | -141 |
| O=S(=O)(C1CC1)N1CCOC2(CCCN(c3ccccc3)C2)C1 (stereo not given) | -4.54 |
| CN(C)CC1(O)CCCN(C(=O)Cn2nc3ccccc3n2)CC1 (stereo not given) | -8.14 |
| O=C([C@H]1COC[C@H]2CN(c3ncc(F)cn3)C[C@H]21)N1CCOCC1 | -5.58 |
| CCSCCNC(=O)C(c1cccc(C)c1)N(C)C (stereo not given) | -23 |
| O=C(CCc1ccsc1)N1CCC(Cc2ccc(CO)cc2)C1 (stereo not given) | 14.7 |
| CC[C@H]1CN(C(=O)C2CC2)CC[C@H]1CC(=O)NCCN1CCOCC1 | -7.3 |
| CCc1nc2n(n1)CC(NCc1ccnc(-c3ccccc3)n1)CC2 (stereo not given) | -8.3 |
| Cc1ccc2c(n1)N(CCn1cccn1)CCN(CC1CC1)C2 | 8.83 |
| CN(C)CC1CCCCN1C(=O)c1ccc(N2CCOCC2)cc1 (stereo not given) | -0.0679 |
| CN(Cc1noc(C(C)(C)C)n1)CC1CCN(CCO)CC1 | 7.17 |

| Compound | cytotoxicity at 10 µM [%] |
| --- | --- |
| COc1ccc2c(c1)CC(C1CCOCC1)N(C(=O)c1cnccn1)C2 (stereo not given) | 5.21 |
| CCC(C)N(Cc1cnc(OC)nc1)Cc1ccsc1 (stereo not given) | 1.71 |
| CCc1cnc(CN(C)C2CCN(CC3CCC3)C2)o1 (stereo not given) | -5.99 |
| COCCC(=O)NC(C)(C(N)=O)c1cccc(Cl)c1 (stereo not given) | 17.7 |
| O=C(COc1coc(CN2CCCCC2)cc1=O)Nc1ccc(Cl)cc1 | 3.48 |
| CCc1nnc(CN2CCC(c3nc4cc(Cl)ccc4o3)CC2)o1 | -0.956 |
| Cc1ccccc1-c1cncc(C2CCN(S(=O)(=O)N(C)C)CC2)n1 | 0.0706 |
| COc1cc(OC)nc(N2CCC3(CC2)OCCCC3O)n1 (stereo not given) | 2.67 |
| Cc1nn(C)c(Cl)c1C(=O)NCc1cccnc1N1CCOCC1 | -132 |
| COc1c(CC2CC(C(=O)O)=NO2)c(Br)c2c(c1OC)OCO2 (stereo not given) | 6.36 |
| CC(O)CCN(C)C(=O)Nc1cc(F)cc(Br)c1 (stereo not given) | 4.12 |
| COCC(=O)N1CCN(Cc2csc(-c3ncccn3)n2)CC1 | -11.3 |
| CC(C)C(=O)NC1CCN(CCO)CC1 | -8.84 |
| CN(c1ccncn1)C1CC2(CCN(C(=O)c3cccs3)C2)C1 (stereo not given) | -5.05 |
| Clc1ccccc1-c1nc(CNCCn2cccn2)cs1 | -3.45 |
| CN1CCN(Cc2cccnc2)C2(CCN(C3CCOCC3)C2)C1=O (stereo not given) | -5.87 |
| Cc1ccc(NC(=O)C2CSCN2C(=O)c2cnn(C)c2)c(C)c1 (stereo not given) | -3.97 |
| CCc1n[nH]c(C2CN(C(=O)c3cscn3)CCO2)n1 (stereo not given) | 5.08 |
| O=c1c2ccccc2nc2n1C(CSc1cccc(C(F)(F)F)c1)CN2 (stereo not given) | 12.9 |
| CC(C)N1CCOC(c2cc(CCO)[nH]n2)C1 (stereo not given) | 1.47 |
| CCc1cc(CNCc2ccccc2N(C)C2CCN(C)CC2)on1 | -11.7 |
| Cc1nc(NCc2cccc(F)c2)cc(C2CCNCC2)n1 | 2.79 |
